Assays:
Muscle tissue [1] = assay: Biodistribution in Kunming mouse muscle at 1 uCi, iv after 2 mins by gamma counting; format: ADME, organism-based; details: in vivo
Method in brief: (§1)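 Female normal KunMing mice, about 20 g. [125I]-labelled tracer (1 μCi) in 100 μL saline injected into the tail vein. Mice killed at set times after injection; organs removed, weighed and counted in a gamma counter. %ID/g of wet tissue calculated against diluted aliquots of the injected dose.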

Spleen [2] = assay: Biodistribution in Kunming mouse spleen at 1 uCi, iv after 2 mins by gamma counting; format: ADME, organism-based; details: in vivo; method in brief: as §1
Heart [3] = assay: Biodistribution in Kunming mouse heart at 1 uCi, iv after 2 mins by gamma counting; format: ADME, organism-based; details: in vivo; method in brief: as §1
Kidney [4] = assay: Biodistribution in Kunming mouse kidney at 1 uCi, iv after 15 mins by gamma counting; format: ADME, organism-based; details: in vivo, 0.25 h; method in brief: as §1
Brain [5] = assay: Biodistribution in Kunming mouse brain at 1 uCi, iv after 2 mins by gamma counting; format: ADME, organism-based; details: in vivo; method in brief: as §1
Muscle tissue [6] = assay: Biodistribution in Kunming mouse muscle at 1 uCi, iv after 60 mins by gamma counting; format: ADME, organism-based; details: in vivo, 1 h; method in brief: as §1
Kidney [7] = assay: Biodistribution in Kunming mouse kidney at 1 uCi, iv after 120 mins by gamma counting; format: ADME, organism-based; details: in vivo, 2 h; method in brief: as §1
Kidney [8] = assay: Biodistribution in Kunming mouse kidney at 1 uCi, iv after 60 mins by gamma counting; format: ADME, organism-based; details: in vivo, 1 h; method in brief: as §1
Lung [9] = assay: Biodistribution in Kunming mouse lung at 1 uCi, iv after 120 mins by gamma counting; format: ADME, organism-based; details: in vivo, 2 h; method in brief: as §1
Spleen [10] = assay: Biodistribution in Kunming mouse spleen at 1 uCi, iv after 60 mins by gamma counting; format: ADME, organism-based; details: in vivo, 1 h; method in brief: as §1
Heart [11] = assay: Biodistribution in Kunming mouse heart at 1 uCi, iv after 60 mins by gamma counting; format: ADME, organism-based; details: in vivo, 1 h; method in brief: as §1
Brain [12] = assay: Biodistribution in Kunming mouse brain at 1 uCi, iv after 30 mins by gamma counting; format: ADME, organism-based; details: in vivo, 0.5 h; method in brief: as §1
Lung [13] = assay: Biodistribution in Kunming mouse lung at 1 uCi, iv after 2 mins by gamma counting; format: ADME, organism-based; details: in vivo; method in brief: as §1
Kidney [14] = assay: Biodistribution in Kunming mouse kidney at 1 uCi, iv after 2 mins by gamma counting; format: ADME, organism-based; details: in vivo; method in brief: as §1
Stomach [15] = assay: Biodistribution in Kunming mouse stomach assessed per organ at 1 uCi, iv after 15 mins by gamma counting; format: ADME, organism-based; details: in vivo, 0.25 h; method in brief: as §1
Liver [16] = assay: Biodistribution in Kunming mouse liver at 1 uCi, iv after 15 mins by gamma counting; format: ADME, organism-based; details: in vivo, 0.25 h; method in brief: as §1
Liver [17] = assay: Biodistribution in Kunming mouse liver at 1 uCi, iv after 30 mins by gamma counting; format: ADME, organism-based; details: in vivo, 0.5 h; method in brief: as §1
Spleen [18] = assay: Biodistribution in Kunming mouse spleen at 1 uCi, iv after 15 mins by gamma counting; format: ADME, organism-based; details: in vivo, 0.25 h; method in brief: as §1
Lung [19] = assay: Biodistribution in Kunming mouse lung at 1 uCi, iv after 60 mins by gamma counting; format: ADME, organism-based; details: in vivo, 1 h; method in brief: as §1
Muscle tissue [20] = assay: Biodistribution in Kunming mouse muscle at 1 uCi, iv after 15 mins by gamma counting; format: ADME, organism-based; details: in vivo, 0.25 h; method in brief: as §1
[21] = Octanol-phosphate buffer partition coefficient, log D of the compound at pH 7.4; format: physicochemical
Method in brief: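 Radiotracer added to premixed n-octanol (3 g) and PBS (0.05 M, pH 7.4; 3 g), and partitioned between the two phases.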

Liver [22] = assay: Biodistribution in Kunming mouse liver at 1 uCi, iv after 60 mins by gamma counting; format: ADME, organism-based; details: in vivo, 1 h; method in brief: as §1
Heart [23] = assay: Biodistribution in Kunming mouse heart at 1 uCi, iv after 30 mins by gamma counting; format: ADME, organism-based; details: in vivo, 0.5 h; method in brief: as §1
Stomach [24] = assay: Biodistribution in Kunming mouse stomach assessed per organ at 1 uCi, iv after 2 mins by gamma counting; format: ADME, organism-based; details: in vivo; method in brief: as §1
Brain [25] = assay: Biodistribution in Kunming mouse brain at 1 uCi, iv after 120 mins by gamma counting; format: ADME, organism-based; details: in vivo, 2 h; method in brief: as §1
Heart [26] = assay: Biodistribution in Kunming mouse heart at 1 uCi, iv after 15 mins by gamma counting; format: ADME, organism-based; details: in vivo, 0.25 h; method in brief: as §1
Brain [27] = assay: Biodistribution in Kunming mouse brain at 1 uCi, iv after 15 mins by gamma counting; format: ADME, organism-based; details: in vivo, 0.25 h; method in brief: as §1
Blood [28] = assay: Biodistribution in Kunming mouse blood at 1 uCi, iv after 15 mins by gamma counting; format: ADME, organism-based; details: in vivo, 0.25 h; method in brief: as §1
Lung [29] = assay: Biodistribution in Kunming mouse lung at 1 uCi, iv after 30 mins by gamma counting; format: ADME, organism-based; details: in vivo, 0.5 h; method in brief: as §1
Lung [30] = assay: Biodistribution in Kunming mouse lung at 1 uCi, iv after 15 mins by gamma counting; format: ADME, organism-based; details: in vivo, 0.25 h; method in brief: as §1
Blood [31] = assay: Biodistribution in Kunming mouse blood at 1 uCi, iv after 30 mins by gamma counting; format: ADME, organism-based; details: in vivo, 0.5 h; method in brief: as §1
Heart [32] = assay: Biodistribution in Kunming mouse heart at 1 uCi, iv after 120 mins by gamma counting; format: ADME, organism-based; details: in vivo, 2 h; method in brief: as §1
Liver [33] = assay: Biodistribution in Kunming mouse liver at 1 uCi, iv after 120 mins by gamma counting; format: ADME, organism-based; details: in vivo, 2 h; method in brief: as §1
Blood [34] = assay: Biodistribution in Kunming mouse blood at 1 uCi, iv after 2 mins by gamma counting; format: ADME, organism-based; details: in vivo; method in brief: as §1
Stomach [35] = assay: Biodistribution in Kunming mouse stomach assessed per organ at 1 uCi, iv after 120 mins by gamma counting; format: ADME, organism-based; details: in vivo, 2 h; method in brief: as §1
Kidney [36] = assay: Biodistribution in Kunming mouse kidney at 1 uCi, iv after 30 mins by gamma counting; format: ADME, organism-based; details: in vivo, 0.5 h; method in brief: as §1
Spleen [37] = assay: Biodistribution in Kunming mouse spleen at 1 uCi, iv after 120 mins by gamma counting; format: ADME, organism-based; details: in vivo, 2 h; method in brief: as §1
Blood [38] = assay: Biodistribution in Kunming mouse blood at 1 uCi, iv after 120 mins by gamma counting; format: ADME, organism-based; details: in vivo, 2 h; method in brief: as §1
Muscle tissue [39] = assay: Biodistribution in Kunming mouse muscle at 1 uCi, iv after 120 mins by gamma counting; format: ADME, organism-based; details: in vivo, 2 h; method in brief: as §1
Blood [40] = assay: Biodistribution in Kunming mouse blood at 1 uCi, iv after 60 mins by gamma counting; format: ADME, organism-based; details: in vivo, 1 h; method in brief: as §1
Stomach [41] = assay: Biodistribution in Kunming mouse stomach assessed per organ at 1 uCi, iv after 60 mins by gamma counting; format: ADME, organism-based; details: in vivo, 1 h
Muscle tissue [42] = assay: Biodistribution in Kunming mouse muscle at 1 uCi, iv after 30 mins by gamma counting; format: ADME, organism-based; details: in vivo, 0.5 h; method in brief: as §1
Brain [43] = assay: Biodistribution in Kunming mouse brain at 1 uCi, iv after 60 mins by gamma counting; format: ADME, organism-based; details: in vivo, 1 h; method in brief: as §1
Liver [44] = assay: Biodistribution in Kunming mouse liver at 1 uCi, iv after 2 mins by gamma counting; format: ADME, organism-based; details: in vivo; method in brief: as §1
Stomach [45] = assay: Biodistribution in Kunming mouse stomach assessed per organ at 1 uCi, iv after 30 mins by gamma counting; format: ADME, organism-based; details: in vivo, 0.5 h; method in brief: as §1
Spleen [46] = assay: Biodistribution in Kunming mouse spleen at 1 uCi, iv after 30 mins by gamma counting; format: ADME, organism-based; details: in vivo, 0.5 h; method in brief: as §1

[125I]c1ccc(/C=C/c2ccc(-c3cccs3)s2)cc1
Drug uptake (Muscle tissue [1]): 0.85 % ID/g
Drug uptake (Spleen [2]): 11.46 % ID/g
Drug uptake (Heart [3]): 5.53 % ID/g
Drug uptake (Kidney [4]): 4.37 % ID/g
Drug uptake (Brain [5]): 2.11 % ID/g
Drug uptake (Muscle tissue [6]): 0.93 % ID/g
Drug uptake (Kidney [7]): 6.35 % ID/g
Drug uptake (Kidney [8]): 4.91 % ID/g
Drug uptake (Lung [9]): 6.29 % ID/g
Drug uptake (Spleen [10]): 14.58 % ID/g
Drug uptake (Heart [11]): 2.09 % ID/g
Drug uptake (Brain [12]): 0.41 % ID/g
Drug uptake (Lung [13]): 20.89 % ID/g
Drug uptake (Kidney [14]): 4.69 % ID/g
Drug uptake (Stomach [15]): 1.48 %ID
Drug uptake (Liver [16]): 40.18 % ID/g
Drug uptake (Liver [17]): 42.17 % ID/g
Drug uptake (Spleen [18]): 12.61 % ID/g
Drug uptake (Lung [19]): 12.99 % ID/g
Drug uptake (Muscle tissue [20]): 0.97 % ID/g
logD [21]: 3.31
Drug uptake (Liver [22]): 47.7 % ID/g
Drug uptake (Heart [23]): 3.35 % ID/g
Drug uptake (Stomach [24]): 0.61 %ID
Drug uptake (Brain [25]): 0.55 % ID/g
Drug uptake (Heart [26]): 3.37 % ID/g
Drug uptake (Brain [27]): 0.42 % ID/g
Drug uptake (Blood [28]): 1.38 % ID/g
Drug uptake (Lung [29]): 15.69 % ID/g
Drug uptake (Lung [30]): 18.99 % ID/g
Drug uptake (Blood [31]): 1.16 % ID/g
Drug uptake (Heart [32]): 3.39 % ID/g
Drug uptake (Liver [33]): 45.74 % ID/g
Drug uptake (Blood [34]): 12.1 % ID/g
Drug uptake (Stomach [35]): 3.36 %ID
Drug uptake (Kidney [36]): 4.56 % ID/g
Drug uptake (Spleen [37]): 21.98 % ID/g
Drug uptake (Blood [38]): 1.76 % ID/g
Drug uptake (Muscle tissue [39]): 0.76 % ID/g
Drug uptake (Blood [40]): 1.29 % ID/g
Drug uptake (Stomach [41]): 4.28 %ID
Drug uptake (Muscle tissue [42]): 1.25 % ID/g
Drug uptake (Brain [43]): 0.47 % ID/g
Drug uptake (Liver [44]): 47.12 % ID/g
Drug uptake (Stomach [45]): 3.25 %ID
Drug uptake (Spleen [46]): 14.82 % ID/g

COc1ccc(/C=C/c2ccc(-c3ccc([125I])s3)s2)cc1
Drug uptake (Muscle tissue [1]): 1.61 % ID/g
Drug uptake (Spleen [2]): 9.14 % ID/g
Drug uptake (Heart [3]): 5.08 % ID/g
Drug uptake (Kidney [4]): 6.61 % ID/g
Drug uptake (Brain [5]): 0.5 % ID/g
Drug uptake (Muscle tissue [6]): 3.95 % ID/g
Drug uptake (Kidney [7]): 6.33 % ID/g
Drug uptake (Kidney [8]): 6.42 % ID/g
Drug uptake (Lung [9]): 7.08 % ID/g
Drug uptake (Spleen [10]): 6.38 % ID/g
Drug uptake (Heart [11]): 5.33 % ID/g
Drug uptake (Brain [12]): 0.39 % ID/g
Drug uptake (Lung [13]): 26.17 % ID/g
Drug uptake (Kidney [14]): 4.82 % ID/g
Drug uptake (Stomach [15]): 2.6 %ID
Drug uptake (Liver [16]): 46.86 % ID/g
Drug uptake (Liver [17]): 26.91 % ID/g
Drug uptake (Spleen [18]): 11.2 % ID/g
Drug uptake (Lung [19]): 10.45 % ID/g
Drug uptake (Muscle tissue [20]): 2.23 % ID/g
logD [21]: 3.07
Drug uptake (Liver [22]): 15.74 % ID/g
Drug uptake (Heart [23]): 5.55 % ID/g
Drug uptake (Stomach [24]): 0.39 %ID
Drug uptake (Brain [25]): 0.59 % ID/g
Drug uptake (Heart [26]): 6.25 % ID/g
Drug uptake (Brain [27]): 0.44 % ID/g
Drug uptake (Blood [28]): 7.99 % ID/g
Drug uptake (Lung [29]): 12.95 % ID/g
Drug uptake (Lung [30]): 16.37 % ID/g
Drug uptake (Blood [31]): 6.18 % ID/g
Drug uptake (Heart [32]): 4.18 % ID/g
Drug uptake (Liver [33]): 11 % ID/g
Drug uptake (Blood [34]): 11.21 % ID/g
Drug uptake (Stomach [35]): 20.22 %ID
Drug uptake (Kidney [36]): 5.92 % ID/g
Drug uptake (Spleen [37]): 7.21 % ID/g
Drug uptake (Blood [38]): 6.85 % ID/g
Drug uptake (Muscle tissue [39]): 2.83 % ID/g
Drug uptake (Blood [40]): 6.7 % ID/g
Drug uptake (Stomach [41]): 8.9 %ID
Drug uptake (Muscle tissue [42]): 2.12 % ID/g
Drug uptake (Brain [43]): 0.5 % ID/g
Drug uptake (Liver [44]): 45.73 % ID/g
Drug uptake (Stomach [45]): 5.11 %ID
Drug uptake (Spleen [46]): 9.4 % ID/g

— ChEMBL document CHEMBL1795269, “Novel (E)-5-styryl-2,2'-bithiophene derivatives as ligands for β-amyloid plaques” (Eur J Med Chem, 2011)
